Test results: ChEMBL document CHEMBL3792373, “Anti-methicillin resistant Staphylococcus aureus activity, synergism with oxacillin and molecular docking studies of metronidazole-triazole hybrids” (Eur J Med Chem, 2016)
In brackets after ≈: the same amount, converted by molar mass.

Assays:
Assay type in all cases: functional
[1] = test system: Staphylococcus aureus; assay: Antimicrobial activity against methicillin-resistant Staphylococcus aureus isolate 19a after 24 hrs by agar plate dilution method
In short: (§1)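 Clinical MRSA isolates from axilla/nasal swabs, identified by mannitol salt agar, Gram stain and coagulase test. Agar plate dilution with compound series 0.03–128 µg/mL. Inoculum suspended in water to McFarland 0.5. Incubation 24 h at 37 °C. MIC read as the lowest level without white growth spots. Dilution series quality-controlled with S. aureus NCTC 6571.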

[2] = test system: Staphylococcus aureus; assay: Antimicrobial activity against methicillin-resistant Staphylococcus aureus isolate 20a after 24 hrs by agar plate dilution method in presence of oxacillin (1:1)
In short: (§2)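 Test compound and oxacillin mixed 1:1, each at 32 µg/mL in the mixture, then serially diluted into agar plates. Clinical MRSA isolates at McFarland 0.5 in water were spotted onto the plates and incubated 24 h at 37 °C. Growth was read as white spots. NCTC 6571 S. aureus served as the dilution-series control.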

[3] = test system: Staphylococcus aureus; assay: Antimicrobial activity against methicillin-resistant Staphylococcus aureus isolate 15a after 24 hrs by agar plate dilution method; in short: as §1
[4] = test system: Staphylococcus aureus; assay: Antimicrobial activity against methicillin-resistant Staphylococcus aureus isolate 16a after 24 hrs by agar plate dilution method; in short: as §1
[5] = test system: Staphylococcus aureus; assay: Antimicrobial activity against methicillin-resistant Staphylococcus aureus isolate 29a after 24 hrs by agar plate dilution method; in short: as §1
[6] = test system: Staphylococcus aureus; assay: Antimicrobial activity against methicillin-resistant Staphylococcus aureus isolate 2a after 24 hrs by agar plate dilution method; in short: as §1
[7] = test system: Staphylococcus aureus; assay: Antimicrobial activity against methicillin-resistant Staphylococcus aureus isolate 22a after 24 hrs by agar plate dilution method in presence of oxacillin (1:1); in short: as §2
[8] = test system: Staphylococcus aureus; assay: Antimicrobial activity against methicillin-resistant Staphylococcus aureus isolate 4a after 24 hrs by agar plate dilution method in presence of oxacillin (1:1); in short: as §2
[9] = test system: Staphylococcus aureus; assay: Bactericidal activity against methicillin-resistant Staphylococcus aureus isolate 1a assessed as reduction in colony counts at 32 ug/ml after 24 hrs by pour plate method (reference value: 12.64 +/- 0.224 log10CFU/ml)
[10] = test system: Staphylococcus aureus; assay: Antimicrobial activity against methicillin-resistant Staphylococcus aureus isolate 23a after 24 hrs by agar plate dilution method; in short: as §1
[11] = test system: Staphylococcus aureus; assay: Antimicrobial activity against methicillin-resistant Staphylococcus aureus isolate 26a after 24 hrs by agar plate dilution method; in short: as §1
[12] = test system: Staphylococcus aureus; assay: Antimicrobial activity against methicillin-resistant Staphylococcus aureus isolate 27a after 24 hrs by agar plate dilution method; in short: as §1
[13] = test system: Staphylococcus aureus; assay: Antimicrobial activity against methicillin-resistant Staphylococcus aureus isolate 27a after 24 hrs by agar plate dilution method in presence of oxacillin (1:1); in short: as §2
[14] = test system: Staphylococcus aureus; assay: Antimicrobial activity against methicillin-resistant Staphylococcus aureus isolate 14a after 24 hrs by agar plate dilution method in presence of oxacillin (1:1); in short: as §2
[15] = test system: Staphylococcus aureus; assay: Antimicrobial activity against methicillin-resistant Staphylococcus aureus isolate 21a after 24 hrs by agar plate dilution method; in short: as §1
[16] = test system: Staphylococcus aureus; assay: Antimicrobial activity against methicillin-resistant Staphylococcus aureus isolate 30a after 24 hrs by agar plate dilution method; in short: as §1
[17] = test system: Staphylococcus aureus; assay: Antimicrobial activity against methicillin-resistant Staphylococcus aureus isolate 15a after 24 hrs by agar plate dilution method in presence of oxacillin (1:1); in short: as §2
[18] = test system: Staphylococcus aureus; assay: Antimicrobial activity against methicillin-resistant Staphylococcus aureus isolate 10a after 24 hrs by agar plate dilution method in presence of oxacillin (1:1); in short: as §2
[19] = test system: Staphylococcus aureus; assay: Antimicrobial activity against methicillin-resistant Staphylococcus aureus isolate 6a after 24 hrs by agar plate dilution method in presence of oxacillin (1:1)
In short: (§3)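 Clinical MRSA isolates, from axilla/nasal swabs and identified by mannitol salt agar, Gram stain and coagulase test. […] Inoculum adjusted to McFarland 0.5 in water. Plates incubated 24 h at 37 °C and scored for growth spots. Dilution series quality-controlled with S. aureus NCTC 6571. Combination lines used a 1:1 mixture with oxacillin.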

[20] = test system: Staphylococcus aureus; assay: Bactericidal activity against methicillin-resistant Staphylococcus aureus isolate 1a assessed as reduction in colony counts at 32 ug/ml after 12 hrs by pour plate method in presence of oxacillin (1:1) (reference value: 10.12 +/- 0.428 log10CFU/ml)
[21] = test system: Staphylococcus aureus; assay: Antimicrobial activity against methicillin-resistant Staphylococcus aureus isolate 17a after 24 hrs by agar plate dilution method in presence of oxacillin (1:1); in short: as §2
[22] = test system: Staphylococcus aureus; assay: Antimicrobial activity against methicillin-resistant Staphylococcus aureus isolate 14a after 24 hrs by agar plate dilution method; in short: as §1
[23] = test system: Staphylococcus aureus; assay: Bactericidal activity against methicillin-resistant Staphylococcus aureus isolate 1a assessed as reduction in colony counts at 32 ug/ml after 24 hrs by pour plate method in presence of oxacillin (1:1) (reference value: 12.64 +/- 0.224 log10CFU/ml)
[24] = test system: Staphylococcus aureus; assay: Antimicrobial activity against methicillin-resistant Staphylococcus aureus isolate 8a after 24 hrs by agar plate dilution method; in short: as §3
[25] = test system: Staphylococcus aureus; assay: Antimicrobial activity against methicillin-resistant Staphylococcus aureus isolate 24a after 24 hrs by agar plate dilution method in presence of oxacillin (1:1); in short: as §2
[26] = test system: Staphylococcus aureus; assay: Antimicrobial activity against methicillin-resistant Staphylococcus aureus isolate 29a after 24 hrs by agar plate dilution method in presence of oxacillin (1:1); in short: as §2
[27] = test system: Staphylococcus aureus; assay: Antimicrobial activity against methicillin-resistant Staphylococcus aureus isolate 2a after 24 hrs by agar plate dilution method in presence of oxacillin (1:1); in short: as §2
[28] = test system: Staphylococcus aureus; assay: Antimicrobial activity against methicillin-resistant Staphylococcus aureus isolate 18a after 24 hrs by agar plate dilution method in presence of oxacillin (1:1); in short: as §2
[29] = test system: Staphylococcus aureus; assay: Antimicrobial activity against methicillin-resistant Staphylococcus aureus isolate 18a after 24 hrs by agar plate dilution method; in short: as §1
[30] = test system: Staphylococcus aureus; assay: Bactericidal activity against methicillin-resistant Staphylococcus aureus isolate 1a assessed as reduction in colony counts at 32 ug/ml after 8 hrs by pour plate method (reference value: 8.30 +/- 0.442 log10CFU/ml)
[31] = test system: Staphylococcus aureus; assay: Antimicrobial activity against methicillin-resistant Staphylococcus aureus isolate 28a after 24 hrs by agar plate dilution method; in short: as §1
[32] = test system: Staphylococcus aureus; assay: Antimicrobial activity against methicillin-resistant Staphylococcus aureus isolate 21a after 24 hrs by agar plate dilution method in presence of oxacillin (1:1); in short: as §2
[33] = test system: Staphylococcus aureus; assay: Antimicrobial activity against methicillin-resistant Staphylococcus aureus isolate 9a after 24 hrs by agar plate dilution method; in short: as §3
[34] = test system: Staphylococcus aureus; assay: Bactericidal activity against methicillin-resistant Staphylococcus aureus isolate 1a assessed as reduction in colony counts at 32 ug/ml after 20 hrs by pour plate method in presence of oxacillin (1:1) (reference value: 12.73 +/- 0.223 log10CFU/ml)
[35] = test system: Staphylococcus aureus; assay: Antimicrobial activity against methicillin-resistant Staphylococcus aureus isolate 5a after 24 hrs by agar plate dilution method; in short: as §3

Cc1ncc([N+](=O)[O-])n1CCn1cc(COc2c(Cl)cccc2Cl)nn1
MIC [1]: 32 µg/mL (≈ 80.6 µM) | MIC [2]: 2 µg/mL | MIC [3]: > 128 µg/mL | MIC [4]: 32 µg/mL (≈ 80.6 µM) | MIC [5]: 128 µg/mL (≈ 322 µM) | MIC [6]: 4 µg/mL (≈ 10.1 µM) | MIC [7]: 4 µg/mL | MIC [8]: 2 µg/mL | Activity [9]: 5.84 log10CFU/ml | MIC [10]: > 128 µg/mL | MIC [11]: 64 µg/mL (≈ 161 µM) | MIC [12]: 64 µg/mL (≈ 161 µM) | MIC [13]: 4 µg/mL | MIC [14]: 4 µg/mL | MIC [15]: 4 µg/mL (≈ 10.1 µM) | MIC [16]: 64 µg/mL (≈ 161 µM) | MIC [17]: 4 µg/mL | MIC [18]: 2 µg/mL | MIC [19]: 1 µg/mL | Activity [20]: 5.91 log10CFU/ml | MIC [21]: 1 µg/mL | MIC [22]: > 128 µg/mL | Activity [23]: 5.6 log10CFU/ml | MIC [24]: 4 µg/mL (≈ 10.1 µM) | MIC [25]: 4 µg/mL | MIC [26]: 4 µg/mL | MIC [27]: 1 µg/mL | MIC [28]: 4 µg/mL | MIC [29]: 32 µg/mL (≈ 80.6 µM) | Activity [30]: 6.05 log10CFU/ml | MIC [31]: 128 µg/mL (≈ 322 µM) | MIC [32]: 1 µg/mL | MIC [33]: 8 µg/mL (≈ 20.1 µM) | Activity [34]: 5.26 log10CFU/ml | MIC [35]: 4 µg/mL (≈ 10.1 µM)
